In ChEMBL document CHEMBL3992522, “Antileishmanial Activity of Pyrazolopyridine Derivatives and Their Potential as an Adjunct Therapy with Miltefosine” (J Med Chem, 2017):
The source made the active and inactive calls. The rule behind the calls is not given here.

Tests used:
Type in all cases: functional
Leishmania donovani [1] = assay: Antileishmanial activity against Leishmania donovani MHOM/IN/80/DD8 amastigote forms harboring luciferase gene infected in mouse J774 cells at 50 uM after 72 hrs by Steady-Glo reagent based luminescence assay relative to control; details: for inhibition of growth at 50 µM: MHOM/IN/80/DD8, J774, 72 h, read-out: GI
Procedure, shortened: (§1)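 Stationary-phase luciferase-expressing Dd8 promastigotes infected into J774 macrophages (4×10^4/mL seeded, 24 h, 37 °C, 5% CO2) at 1:8 macrophage:parasite for 24 h. Non-internalised parasites washed off. Compounds added at 50 and 25 µM in RPMI/10% FBS for 72 h. Lysis with Steady-Glo luciferin reagent plus PBS, luminescence read. Inhibition relative to untreated infected controls.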

Leishmania donovani [2] = assay: Antileishmanial activity against Leishmania donovani MHOM/IN/80/DD8 promastigote forms harboring luciferase gene at 25 uM after 72 hrs by Steady-Glo reagent based luminescence assay relative to control; details: MHOM/IN/80/DD8, 72 h, read-out: GI
Procedure, shortened: (§2)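 Exponential-phase Dd8-Luc promastigotes at 1×10^6/mL in M199 with 10% FBS, 24 °C, given 50 and 25 µM for 72 h. Vehicle 0.1% DMSO. Steady-Glo added 1:1, luminescence (RLU) read. IC50 from four-parameter Hill regression, derived only where inhibition exceeded 90%. Means of at least three independent experiments.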

Leishmania donovani [3] = assay: Antileishmanial activity against Leishmania donovani MHOM/IN/80/DD8 amastigote forms harboring luciferase gene infected in mouse J774 cells at 25 uM after 72 hrs by Steady-Glo reagent based luminescence assay relative to control; details: for inhibition of growth at 25 µM: MHOM/IN/80/DD8, J774, 72 h, read-out: GI; procedure, shortened: as §1
Leishmania donovani [4] = assay: Antileishmanial activity against Leishmania donovani MHOM/IN/80/DD8 promastigote forms harboring luciferase gene at 50 uM after 72 hrs by Steady-Glo reagent based luminescence assay relative to control; details: MHOM/IN/80/DD8, 72 h, read-out: GI; procedure, shortened: as §2

Row | Structure (SMILES) | growth inhibition (GI) (Leishmania donovani [1]) | inhibition of growth at 25 µM (Leishmania donovani [2]) [%] | growth inhibition (GI) (Leishmania donovani [3]) | inhibition of growth at 50 µM (Leishmania donovani [4]) [%] | inhibition of growth at 50 µM (Leishmania donovani [1]) [%] | inhibition of growth at 25 µM (Leishmania donovani [3]) [%]
1 | COc1cc(-c2c3c(nc4c2c(-c2c[nH]c5ccccc25)nn4-c2ccc(Cl)cc2)-c2ccccc2C3=O)cc(OC)c1OC | inactive | 28.3 | inactive | 41.1 | – | –
2 | COc1ccc(OC)c(-c2c3c(nc4c2c(-c2c[nH]c5ccccc25)nn4-c2ccc(Cl)cc2)-c2ccccc2C3=O)c1 | inactive | 44.6 | inactive | 53.6 | – | –
3 | CC1(C)CC(=O)c2c(nc3c(c(-c4c[nH]c5ccccc45)nn3-c3ccc(F)cc3)c2-c2ccc(Cl)cc2)C1 | inactive | 61.3 | inactive | 68.6 | – | –
4 | CC1(C)CC(=O)c2c(nc3c(c(-c4c[nH]c5ccccc45)nn3-c3ccc(F)cc3)c2-c2ccc(Cl)cc2Cl)C1 | inactive | 44.6 | inactive | 48.4 | – | –
5 | COc1ccc(-c2c3c(nc4c2c(-c2c[nH]c5ccccc25)nn4-c2ccc(Cl)cc2)CC(C)(C)CC3=O)c(OC)c1OC | inactive | 40.2 | inactive | 54.3 | – | –
6 | O=C1C2=C(Nc3c(c(-c4c[nH]c5ccccc45)nn3-c3ccc(Cl)cc3)C2c2ccc(Cl)cc2)c2ccccc21 (stereo unspecified) | inactive | 49.1 | inactive | 62.4 | – | –
7 | COc1ccc(OC)c(-c2c3c(nc4c2c(-c2c[nH]c5ccccc25)nn4-c2ccc(Cl)cc2)CC(C)(C)CC3=O)c1 | inactive | 50.7 | inactive | 69.6 | – | –
8 | COc1ccc(-c2c3c(nc4c2c(-c2c[nH]c5ccccc25)nn4-c2ccc(Cl)c(Cl)c2)CCC3=O)cc1OC | – | 52.4 | – | 81.1 | 34.3 | 20.8
9 | CC1(C)CC(=O)C2=C(C1)Nc1c(c(-c3c[nH]c4ccccc34)nn1-c1ccc(Cl)cc1)C2c1cccs1 (stereo unspecified) | – | 82.5 | – | 86.5 | 51.7 | 43.8
10 | COc1ccc(OC)c(-c2c3c(nc4c2c(-c2c[nH]c5ccccc25)nn4-c2ccc(F)cc2)CC(C)(C)CC3=O)c1 | – | 84.1 | – | 90.3 | 27.9 | 22.4
11 | COc1cc(C2C3=C(CCC3=O)Nc3c2c(-c2c[nH]c4ccccc24)nn3-c2ccc(F)cc2)cc(OC)c1O (stereo unspecified) | inactive | 56.5 | inactive | 66.9 | – | –
12 | CC1(C)CC(=O)C2=C(C1)Nc1c(c(-c3c[nH]c4ccccc34)nn1-c1ccc(F)cc1)C2c1ccc(Cl)cc1 (stereo unspecified) | inactive | 54.3 | inactive | 65.3 | – | –
13 | COc1cc(-c2c3c(nc4c2c(-c2c[nH]c5ccccc25)nn4-c2ccc(Cl)cc2)CC(C)(C)CC3=O)cc(OC)c1OC | inactive | 59.1 | inactive | 68.6 | – | –
14 | COc1cc(-c2c3c(nc4c2c(-c2c[nH]c5ccccc25)nn4-c2ccc(Cl)cc2)CCC3=O)cc(OC)c1OC | inactive | 66.8 | inactive | 72.3 | – | –
15 | COc1ccc(OC)c(C2C3=C(CCC3=O)Nc3c2c(-c2c[nH]c4ccccc24)nn3-c2ccc(Cl)cc2)c1 (stereo unspecified) | – | 85.5 | – | 93.2 | 42.6 | 37.3
16 | O=C1C2=C(Nc3c(c(-c4c[nH]c5ccccc45)nn3-c3ccc(Cl)cc3)C2c2cccs2)c2ccccc21 (stereo unspecified) | inactive | 65.3 | inactive | 69.2 | – | –
17 | COc1ccc(OC)c(-c2c3c(nc4c2c(-c2c[nH]c5ccccc25)nn4-c2ccc(F)cc2)-c2ccccc2C3=O)c1 | inactive | 49.8 | inactive | 58.3 | – | –
18 | COc1ccc(OC)c(-c2c3c(nc4c2c(-c2c[nH]c5ccccc25)nn4-c2ccc(Cl)cc2)CCC3=O)c1 | inactive | 61.2 | inactive | 67.2 | – | –
19 | COc1ccc(OC)c(-c2c3c(nc4c2c(-c2c[nH]c5ccccc25)nn4-c2ccc(Cl)c(Cl)c2)CC(C)(C)CC3=O)c1 | – | 41.3 | – | 51.8 | 41.3 | 24.6
20 | COc1cc(C2C3=C(CC(C)(C)CC3=O)Nc3c2c(-c2c[nH]c4ccccc24)nn3-c2ccc(Cl)cc2)cc(OC)c1OC (stereo unspecified) | – | 79.3 | – | 86.7 | 28.2 | 23.6
21 | COc1ccc(C2C3=C(CC(C)(C)CC3=O)Nc3c2c(-c2c[nH]c4ccccc24)nn3-c2ccc(Cl)c(Cl)c2)cc1OC (stereo unspecified) | inactive | 52.3 | inactive | 59.5 | – | –
22 | COc1cc(C2C3=C(CCC3=O)Nc3c2c(-c2c[nH]c4ccccc24)nn3-c2ccc(Cl)cc2)cc(OC)c1O (stereo unspecified) | – | 79.1 | – | 89.6 | 30.7 | 25.2
23 | CC1(C)CC(=O)c2c(nc3c(c(-c4c[nH]c5ccccc45)nn3-c3ccc(Cl)cc3)c2-c2ccc(Cl)cc2)C1 | inactive | 56.7 | inactive | 67.4 | – | –
24 | O=C1C2=C(Nc3c(c(-c4c[nH]c5ccccc45)nn3-c3ccc(F)cc3)C2c2ccc(Cl)cc2)c2ccccc21 (stereo unspecified) | inactive | 54.2 | inactive | 68.3 | – | –
25 | COc1ccc(-c2c3c(nc4c2c(-c2c[nH]c5ccccc25)nn4-c2ccc(Cl)cc2)CC(C)(C)CC3=O)cc1 | inactive | 44.3 | inactive | 52 | – | –
26 | CC1(C)CC(=O)c2c(nc3c(c(-c4c[nH]c5ccccc45)nn3-c3ccc(Cl)cc3)c2-c2ccc(Cl)cc2Cl)C1 | inactive | 35.7 | inactive | 40.6 | – | –
27 | COc1ccc(-c2c3c(nc4c2c(-c2c[nH]c5ccccc25)nn4-c2ccc(Cl)c(Cl)c2)CC(C)(C)CC3=O)cc1OC | inactive | 59.4 | inactive | 74.1 | – | –
28 | COc1cc(C2C3=C(CCC3=O)Nc3c2c(-c2c[nH]c4ccccc24)nn3-c2ccc(Cl)cc2)cc(OC)c1OC (stereo unspecified) | – | 78.4 | – | 81.2 | 59.6 | 45.2
29 | CC1(C)CC(=O)C2=C(C1)Nc1c(c(-c3c[nH]c4ccccc34)nn1-c1ccc(Cl)cc1)C2c1ccc(Cl)cc1 (stereo unspecified) | inactive | 62.5 | inactive | 65.4 | – | –
